Data set [1] deals with USP7 catalytic domain (amino acids 208–560) (Homo sapiens, UniProt Q93009). As to the kind of experiment: Ub-AMC assay, USP7 catalytic domain. It counts as biochemical. The settings on record: for inhibition of USP7: catalytic domain, Ub-AMC, concentrations up to 100 μM. An outline of the steps:
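Human USP7 catalytic domain (residues 208–560) was expressed in E. coli BL21(DE3), purified on Ni-NTA, thrombin-treated, gel-filtered and used at 250 nM. 2 uM Ub-AMC was then added. Fluorescence (ex 345/em 445 nm) was read every minute for 30 min. IC50 came from initial rates plotted against concentration.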

Data set [2] can be described thus: Solubility in aqueous buffer. It counts as physicochemical.
The test system of the next data set is panel of purified DUBs. Nature of the data set: Selectivity profiling. It counts as biochemical.
For a further data set, the system named is MCF7 cells. As to the kind of experiment: HDM2, p53 and p21 protein levels in MCF7 cells. In kind it is cell-based. The note with it: 16 hours. The essentials: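 MCF7 cells grown in RPMI with 10% heat-inactivated FBS and penicillin/streptomycin at 37 °C, 5% CO2. Treated with test compound or DMSO for 16 h. Where used, cycloheximide (50 ug/ml) was added at 14 h. Cells were washed in PBS and lysed in modified RIPA buffer with phosphatase and protease inhibitors. Protein was quantified by BCA, then immunoblotted for mdm2, p53, p21, GAPDH and USP7.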

A further data set concerns USP7. The note with it: read-out: IC50, USP7; ref Altun et al., 2011; Ritorto et al., 2014; cited from earlier work.
For another data set, the system named is USP10. The note with it: ref Altun et al., 2011; Ritorto et al., 2014; cited from earlier work.
The test system of a further data set is USP47. The settings on record: ref Altun et al., 2011; Ritorto et al., 2014; cited from earlier work.
For data set [3], the target named is full-length USP7 (amino acids 1–1102) (Homo sapiens, UniProt Q93009). Nature of the data set: Ub-AMC assay, full-length USP7. The settings on record: XL188 vs 1. It counts as biochemical. The essentials: (§1)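 Full-length USP7 (1–1102), wild type or Q351 mutant, was expressed in E. coli BL21(DE3), purified by Ni-NTA and Superdex 200 and used at 50 nM. 2 uM Ub-AMC was added and fluorescence (345/445 nm) read each minute over 30 min. Initial rates against concentration gave IC50.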
full-length USP7 (amino acids 1–1102), sequence (Q93009 whole entry, the tested form may be a part): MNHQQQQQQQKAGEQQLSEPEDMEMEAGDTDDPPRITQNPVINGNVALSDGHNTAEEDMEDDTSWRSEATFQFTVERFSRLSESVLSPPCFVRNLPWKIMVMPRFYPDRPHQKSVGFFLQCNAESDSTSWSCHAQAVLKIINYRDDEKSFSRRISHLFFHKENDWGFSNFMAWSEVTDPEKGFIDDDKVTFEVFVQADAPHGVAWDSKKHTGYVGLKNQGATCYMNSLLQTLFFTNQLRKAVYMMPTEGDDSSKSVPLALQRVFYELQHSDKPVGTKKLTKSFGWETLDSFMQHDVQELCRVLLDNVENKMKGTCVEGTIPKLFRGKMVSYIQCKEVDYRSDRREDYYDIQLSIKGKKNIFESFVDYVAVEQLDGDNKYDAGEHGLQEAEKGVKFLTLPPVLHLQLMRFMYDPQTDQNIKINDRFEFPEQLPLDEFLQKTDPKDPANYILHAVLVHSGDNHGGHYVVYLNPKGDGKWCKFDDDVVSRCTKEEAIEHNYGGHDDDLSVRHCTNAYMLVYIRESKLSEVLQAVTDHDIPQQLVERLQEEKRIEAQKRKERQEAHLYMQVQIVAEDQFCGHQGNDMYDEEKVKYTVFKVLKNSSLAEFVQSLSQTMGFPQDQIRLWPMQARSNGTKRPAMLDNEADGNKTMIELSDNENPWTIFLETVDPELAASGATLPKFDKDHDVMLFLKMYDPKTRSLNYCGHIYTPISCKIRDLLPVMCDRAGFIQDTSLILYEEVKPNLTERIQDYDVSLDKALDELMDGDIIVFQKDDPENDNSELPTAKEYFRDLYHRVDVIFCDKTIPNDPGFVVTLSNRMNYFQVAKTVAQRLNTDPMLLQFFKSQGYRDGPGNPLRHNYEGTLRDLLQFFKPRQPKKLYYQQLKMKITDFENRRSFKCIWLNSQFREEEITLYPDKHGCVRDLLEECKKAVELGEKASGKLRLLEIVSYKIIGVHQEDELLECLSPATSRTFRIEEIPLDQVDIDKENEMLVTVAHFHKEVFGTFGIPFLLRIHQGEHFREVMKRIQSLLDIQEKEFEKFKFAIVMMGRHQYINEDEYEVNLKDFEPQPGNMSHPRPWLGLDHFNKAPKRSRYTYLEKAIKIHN

Another data set has as its target full-length USP7Q351S (Homo sapiens, UniProt Q93009, Q351S). As to the kind of experiment: Ub-AMC assay, full-length USP7Q351S. The note with it: dose-response, amino acids 1–1102. In kind it is biochemical. The essentials: as §1
The next data set has as its target native USP7 (Homo sapiens, UniProt Q93009). As to the kind of experiment: Competitive activity based protein profiling with HA-Ub-Vs in HEK293T lysates. It counts as binding.
The nature of data set [4]: Mouse liver microsome stability. In kind it is in vitro ADME. The settings on record: liver microsomes.
A further data set deals with MM.1S cells. Nature of the data set: HDM2, p53 and p21 protein levels in MM.1S cells. The note with it: 6 hours. It counts as cell-based. An outline of the steps: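 MM.1S cells were cultured in RPMI with 10% heat-inactivated FBS and penicillin/streptomycin (37 °C, 5% CO2). They were exposed to test compound or DMSO for 6 h, with or without 50 ug/ml cycloheximide added at 4 h. After a PBS wash, cells were lysed in modified RIPA containing phosphatase and protease inhibitors. Lysates were BCA-normalised and immunoblotted for mdm2, p53, p21, GAPDH and USP7.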

Where only a bound is given, the exact number is not on record here.

USP7 catalytic domain (amino acids 208–560), sequence (Q93009 208-560): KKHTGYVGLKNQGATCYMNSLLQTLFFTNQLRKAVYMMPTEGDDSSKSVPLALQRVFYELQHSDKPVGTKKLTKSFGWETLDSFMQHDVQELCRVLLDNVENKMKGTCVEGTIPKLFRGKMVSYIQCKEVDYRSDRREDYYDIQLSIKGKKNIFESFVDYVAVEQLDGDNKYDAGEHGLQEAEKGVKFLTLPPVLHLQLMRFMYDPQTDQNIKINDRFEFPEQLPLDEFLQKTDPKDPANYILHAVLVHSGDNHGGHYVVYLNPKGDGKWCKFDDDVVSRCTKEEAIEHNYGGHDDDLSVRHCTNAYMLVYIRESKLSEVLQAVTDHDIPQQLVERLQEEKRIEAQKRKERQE
native USP7, sequence (Q93009 whole entry): as the sequence (Q93009 whole entry, the tested form may be a part) above
full-length USP7Q351S, sequence (Q93009 whole entry Q351S, the tested form may be a part): as the sequence (Q93009 whole entry, the tested form may be a part) above, with Q351S counted along it

`CC(=O)N1CCC(O)(Cn2cnc3cc(Cl)ccc3c2=O)CC1` [Compound 6, 3-((1-acetyl-4-hydroxypiperidin-4-yl)methyl)-7-chloroquinazolin-4(3H)-one]: in data set [1], the IC50 (in general, the concentration that gives 50% inhibition) was more than 100 µM.
Take `C[C@H](CC(=O)N1CCC(O)(Cn2cnc3cc(Cl)ccc3c2=O)CC1)c1ccccc1` [Compound 9, (R)-7-chloro-3-((4-hydroxy-1-(3-phenylbutanoyl)piperidin-4-yl)methyl)quinazolin-4(3H)-one]: in data set [1] ((R)- vs (S)-stereoisomer), the “fold more potent than the (S)-stereoisomer (10)” value is reported as “approximately 100 fold”. In addition, the “solubility in aqueous buffer” value in data set [2] is given as “poor”.
Take `C[C@@H](CC(=O)N1CCC(O)(Cn2cnc3cc(NC(=O)CCN4CCN(C)CC4)ccc3c2=O)CC1)c1ccccc1` [XL203C, (S)-N-(3-((4-hydroxy-1-(3-phenylbutanoyl)piperidin-4-yl)methyl)-4-oxo-3,4-dihydroquinazolin-7-yl)-3-(4-methylpiperazin-1-yl)propanamide]: in the data set on panel of purified DUBs (Figure S1G, Table S1, concentration not given), the “inhibition of other DUBs” value was “no significant inhibition”. For the same compound, the “levels of p53 and p21” value with MCF7 cells is reported as “no observable change”.
For the compound `O=C(CCc1ccccc1)N1CCC(O)(Cn2cnc3cc(Cl)ccc3c2=O)C1` (stereo not drawn) [Compound 5, 7-chloro-3-((3-hydroxy-1-(3-phenylpropanoyl)pyrrolidin-3-yl)methyl)quinazolin-4(3H)-one], the “inhibition of USP7” value in data set [1] was “abrogated USP7 activity”.
For `O=C(CCc1ccccc1)N1CCC(Cn2cnc3cc(Cl)ccc3c2=O)CC1` [Compound 2, 7-chloro-3-((1-(3-phenylpropanoyl)piperidin-4-yl)methyl)quinazolin-4(3H)-one], in data set [1], the “inhibition of USP7” value is “little inhibition”.
Consider `CC(=O)c1cc([N+](=O)[O-])c(Sc2ccc(F)cc2F)s1` [Compound P22077], for which, in the data set on USP7, the concentration for half-maximal inhibition (IC50) was […]. Moreover, the “inhibition of USP10 compared with USP7” value in the data set with USP10 is listed as “equipotent”. Besides, the “inhibition of USP47 compared with USP7” value in the data set with USP47 was “equipotent”.
`O=C(Cc1ccccc1)N1CCC(O)(Cn2cnc3cc(Cl)ccc3c2=O)CC1` [Compound 7, 7-chloro-3-((4-hydroxy-1-(2-phenylacetyl)piperidin-4-yl)methyl)quinazolin-4(3H)-one] had an IC50 in [1] of more than 100 µM.
Turning to `N#CC1(Cn2cnc3cc(Cl)ccc3c2=O)CCN(C(=O)CCc2ccccc2)CC1` [Compound 3, 4-((7-chloro-4-oxoquinazolin-3(4H)-yl)methyl)-1-(3-phenylpropanoyl)piperidine-4-carbonitrile], in [1], the “inhibition of USP7” value was “little inhibition”.
For the compound `CC(CC(=O)N1CCC(O)(Cn2cnc3cc(Cl)ccc3c2=O)CC1)c1ccccc1` (stereo not drawn) [Compound 8, 7-chloro-3-((4-hydroxy-1-(3-phenylbutanoyl)piperidin-4-yl)methyl)quinazolin-4(3H)-one], in data set [1] (relative to 1), the “fold improvement of biochemical potency” value is “approximately 10 fold”.
Turning to `O=c1c2ccc(Cl)cc2ncn1CC1(O)CCN(CCCc2ccccc2)CC1` [Compound 4, 7-chloro-3-((4-hydroxy-1-(3-phenylpropyl)piperidin-4-yl)methyl)quinazolin-4(3H)-one], the “inhibition of USP7” value in data set [1] is “abrogated USP7 activity”.
Take `C[C@H](CC(=O)N1CCC(O)(Cn2cnc3cc(NC(=O)CCN4CCN(C)CC4)ccc3c2=O)CC1)c1ccccc1` [XL188, (R)-N-(3-((4-hydroxy-1-(3-phenylbutanoyl)piperidin-4-yl)methyl)-4-oxo-3,4-dihydroquinazolin-7-yl)-3-(4-methylpiperazin-1-yl)propanamide]: the results for the half-maximal inhibitory concentration (IC50) (in data set [1]; on native USP7) were 0.193 µM and approximately 0.9 µM, respectively. Moreover, in data set [3], the “fold improvement in biochemical inhibition of USP7 compared to 1” value is 100 fold. Besides, in the data set on panel of purified DUBs (10 μM compound, Ub-Rho as substrate), the “inhibition of DUBs other than USP7, panel of 41 purified DUBs” value was “little to no inhibition”. For the same compound, the “inhibition of full-length USP7Q351S” value against full-length USP7Q351S is reported as “resistant”. The half-life (commonly how long it takes for the measured level to halve) in [4] stood at 31 min. In the data set on MCF7 cells, the “levels of p53 and p21” value was “increased”. Also, the HDM2 level result with MCF7 cells (cycloheximide for the last 2 hours) was “Degradation of HDM2”; with MM.1S cells it was “loss of HDM2”. For the same compound, in the data set on MM.1S cells, the “levels of p21 and p53” value is “increase”.

The values above are taken from publication PMC5749250 (Cell chemical biology, 2017).
